Test system: MS2 coat protein
Experiment: apparent Kd, MS2 coat protein; higher = weaker binding; RNA-MaP array; FMN 200 µM where present
Procedure, shortened: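 The apparent Kd comes from binding curves fitted cluster by cluster, filtered, and summarised as a median. Those curves followed SNAP-549-labelled MS2 coat protein from 0.7 or 1.5 nM, doubling to 3 µM, on Illumina sequencing-chip clusters where stalled E. coli RNA polymerase had transcribed the designs, without and then with constant ligand. The buffer was 100 mM Tris-HCl pH 7.5, 80 mM KCl, 4 mM MgCl2, BSA, DTT, yeast tRNA and Tween-20, and green signal was normalised to red-channel RNA signal and control-cluster median Fmax.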

[1] = designed as: OFF switch for flavin mononucleotide, no ligand
[2] = ligand present: flavin mononucleotide, designed as: OFF switch for flavin mononucleotide
[3] = designed as: ON switch for flavin mononucleotide, no ligand
[4] = ligand present: flavin mononucleotide, designed as: ON switch for flavin mononucleotide

## GUGUGCUGAGGAUAUACAUAGGAAGAGAAGAGAAGAGAAGGACAUGAGGAUCACCCAUGUAGAAGGCAGAGUGU
[1]
  apparent Kd: 28.2 nM
[2]
  apparent Kd: 33.3 nM

## GUGGCUAGUGCAGGAUAUUAGUGCGUGUAGUAUUGAGAAGGGCACAUGAGGAUCACCCAUGUGAUCAAUCACUGUUAAGGUCGC
[1]
  apparent Kd: 79.7 nM
[2]
  apparent Kd: 76.5 nM

## ACAGGCUUCGAGAAGGACAUGAGGAUCACCCAUGUGCGUGUGAAGCAGCCGUGAGGCUGCAUCAUGUAGGAUAUCGGAGUCUGA
[1]
  apparent Kd: 75.5 nM
[2]
  apparent Kd: 559 nM

## AAAACUCAGAUAGGAUAUAUAGGAUAACUUAAGACCUAACAUGAGGAUCACCCAUGUGAUUAUUCGUAGAAGGAUCAUUGAACC
[3]
  apparent Kd: 240 nM
[4]
  apparent Kd: 238 nM

## AAAAAGCGAGGAUAUACAUGAGGAUCACCCAUGUGAAAAAAAAAAAAAAAAAAAAAAAGUAGAAGGCGCAAAAA
[1]
  apparent Kd: 85.8 nM
[2]
  apparent Kd: 65.3 nM

## AGGUGUCCUGAGAAAUUUCUCGACAUGAGGAUCACCCAUGUAGAGGAUAUCGACGCUGUGCGGUUCGAGAAGGCUACACGAAUU
[1]
  apparent Kd: 12.7 nM
[2]
  apparent Kd: 94.3 nM

## AGACUGAAGCAAGGAUAUUGUAAGGUUAUCGUACAAGAAGGUGCUGUUUAUGUCUCUUUACAUGAGGAUCACCCAUGUUUUUAA
[3]
  apparent Kd: 22.2 nM
[4]
  apparent Kd: 23.5 nM

## AAUUUCAGAUGAGGAUAUUGACAUGAGGAUCACCCAUGUAUUUGGGAAUGUUUACUGAAUUCUUACAAGAAGGUAUACGAACUU
[1]
  apparent Kd: 237 nM
[2]
  apparent Kd: 164 nM

## UGGUAACAUGAGGAUCACCCAUGUCAGGAUAUCAGUAAGAAGAGAUUAGAGUAGAAUAUGAGAAGGGACUAUAG
[1]
  apparent Kd: 36.7 nM
[2]
  apparent Kd: 30.4 nM

## GUGGUAUUCGUAGGAUAUCCGUCGCCACCGUGUGGAGAAGGACGAACAUGAGGAUCACCCAUGUAUCAUGGUGUGGACGCUGUC
[1]
  apparent Kd: 92.1 nM
[2]
  apparent Kd: 86.6 nM

## GUAGAGAUUACAUGAGGAUCACCCAUGUCAGAACGGGUAAUCAGAAGGUAUUAUUAGAGAAAGGGUAAGGAUAUGAUUUUUUAU
[3]
  apparent Kd: 735 nM
[4]
  apparent Kd: 617 nM

## AUGUACCUAGGAUAUACAUGAGGAUCACCCAUGUUCCGGGUGCAAUCAAGUUAAUAUUGUAGAAGGAGGUGAAA
[1]
  apparent Kd: 17 nM
[2]
  apparent Kd: 31.8 nM

## AAAUCAGCAGGAUAUACGAUGUUAUGCUAGAUAGCGGGACCACAUGAGGAUCACCCAUGUAGAAGGGCUAGAUA
[1]
  apparent Kd: 35 nM
[2]
  apparent Kd: 30.8 nM

## AAGAAGUCAGGAUAUCCUGCUCGUCACUUGCGUGAUGAGUAGGAGAAGGGACAUGAGGAUCACCCAUGUAAAGU
[1]
  apparent Kd: 51.1 nM
[2]
  apparent Kd: 56.2 nM

## GUAGCUAUCGGAGGAUAUUCAUAGCGGAAACGGACAUGAGGAUCACCCAUGUGGCUAAAGCCUUGGGAGAAGGCCGAUAGCUAC
[3]
  apparent Kd: 25.8 nM
[4]
  apparent Kd: 6.64 nM

## GUGCACAUUCGAGGAUAUCGGAGAGAGAUCGUUCGAGAAGGCGAUUCAUGAUGUAUUAUCCUGGACAUGAGGAUCACCCAUGUG
[3]
  apparent Kd: 105 nM
[4]
  apparent Kd: 89.3 nM

## UAUAUAAUUAAGAGCUGGAAAACAACAUGAGGAUCACCCAUGUAGGAUAUCAGCACGAUAAGUGCUGAGAAGGACUACCAGCUC
[1]
  apparent Kd: 14 nM
[2]
  apparent Kd: 16.8 nM

## GGAUAGGACAGAGGAUAUACGUGCUAGAGAUACUAGCAAAAUUUCCUCACAUGAGGAUCACCCAUGUAGAAGGCUGUCCUGUCG
[1]
  apparent Kd: 17.1 nM
[2]
  apparent Kd: 354 nM

## GGAUCCUUCACAGGAUAUGCUGGACUUUGUCCAGCAGAAGGGUGAACAUGAGGAUCACCCAUGUAUUGGAUCCAUAUAUUUAAU
[3]
  apparent Kd: 897 nM
[4]
  apparent Kd: 56.1 nM

## GCCUUAUCGGUCAGGAUAUACACCCGUUAGUUGUUGUAGAAGGGACAUGAGGAUCACCCAUGUACAUUACAUUG
[1]
  apparent Kd: 22.8 nM
[2]
  apparent Kd: 60 nM

## UGAGCAAGAGGAUAUACAAGGCGACCGUGAGGUCGAGGGUUACAUGAGGAUCACCCAUGUAGAAGGCUUGUUCU
[1]
  apparent Kd: 37.1 nM
[2]
  apparent Kd: 323 nM

## CUAUGCGGAAUAGGAUAUUCGCUCAUGAGGAUAGAAGAAGGGUUACAUGAGGAUCACCCAUGUAUGCACAUGAGGAUCCCUUAG
[1]
  apparent Kd: 134 nM
[2]
  apparent Kd: 150 nM

## GAGGACUGAAUAAUAAGUAGAAAUACAUGAGGAUCACCCAUGUAGGAUAUCGUCAGGAAUACUGACGAGAAGGACAUACAGUCC
[1]
  apparent Kd: 14.1 nM
[2]
  apparent Kd: 18.1 nM

## GUAGCUAUCGGAGGAUAUUCAUGAAACAUGAGGAUCACCCAUGUUAAAUUGGGAGAAGGCCGAUAGCUACAAGAGCGAAAGCUC
[3]
  apparent Kd: 7.5 nM
[4]
  apparent Kd: 5.32 nM

## UGAGCAAGAGGAUAUACAAGGCGACCGUGAGGUCGAGGUUUACAUGAGGAUCACCCAUGUAGAAGGCUUGUUCU
[1]
  apparent Kd: 17.2 nM
[2]
  apparent Kd: 38.9 nM

## CAGCCCUGAGGAUAUCCAUCCUUGUACAUGAGGAUCACCCAUGUUUUCCUCUGGGCUUUCGGAGAAGGCAGGUAUC
[1]
  apparent Kd: 74.4 nM
[2]
  apparent Kd: 68.5 nM

## ACUAGAUGAGGAUAUGCAUGUUUUCAUGUUCUUCUAGAUUAACAUGAGGAUCACCCAUGUAGAAGGCGUCUUAU
[1]
  apparent Kd: 19.4 nM
[2]
  apparent Kd: 37.9 nM

## UAUAUAUAGUAAGGAUAUGUAUUAAUUUUUUAAACAGAAGGUACUGACAUGAGGAUCACCCAUGUUUUAGUGUGGGCAUGUAGA
[1]
  apparent Kd: 78.8 nM
[2]
  apparent Kd: 131 nM

## AGAAAUUAGUGAGGAUAUGCAUAAUUUGUAGCUGCAGAAGGCACGGACCACAAGACAUGAGGAUCACCCAUGUGGUAUUUAGAU
[1]
  apparent Kd: 26.8 nM
[2]
  apparent Kd: 28 nM

## GAAUAAUUGAUCCAUUUUUAAAACAUGAGGAUCACCCAUGUGCAGGAUAUCGUGUGAGUUAAAUACGAGAAGGGCAAGAACUGU
[1]
  apparent Kd: 201 nM
[2]
  apparent Kd: 214 nM

## AGUGACGACACAGGAUAUGCUGGACUUUGUCCAGCAGAAGGGUGUUAACAUGAGGAUCACCCAUGUAUCGUCACCAAAUUUAAU
[3]
  apparent Kd: 628 nM
[4]
  apparent Kd: 34.1 nM

## ACAUGAGGAUCACCCAUGUAUUUAUUUGAAUCUUAAGUUACGUAGGAUAUCGUGUAUACUAUCAUCGAGAAGGACGAUGUGAUA
[3]
  apparent Kd: 15.4 nM
[4]
  apparent Kd: 13.6 nM

## AAUGUACGAGGAUAUACAUAGAUACAGAUACAUGUAGACGUACAUGAGGAUCACCCAUGUAGAAGGCGUACAUA
[1]
  apparent Kd: 178 nM
[2]
  apparent Kd: 73.8 nM

## AGCUGGUUAGGAUAUACAUGAGGAUCACCCAUGUUAAAAAAAAAAAAAAGAUUAAAGUGUAGAAGGGAUUAGUA
[1]
  apparent Kd: 40.4 nM
[2]
  apparent Kd: 37.1 nM

## UCUAUGAAGAUUCGUCAAUACAGUUAGGAUAUGAGAGACAUGAGGAUCACCCAUGUGCAUGUUGAUUAGAAGGAACAAUUAUCU
[1]
  apparent Kd: 20.9 nM
[2]
  apparent Kd: 19.3 nM

## UAGAAGUCAGGAUAUGCAUGGCGGGACUUGCGUCGUGGCGUGCAGAAGGGACAUGAGGAUCACCCAUGUGGAGC
[1]
  apparent Kd: 116 nM
[2]
  apparent Kd: 169 nM

## GAUUCACAUGAGGAUCACCCAUGUGAGGAUAUAGUGCAGGAGGUGAAUGUCCACCUCUCUAGAAGGCACACGGG
[1]
  apparent Kd: 22.3 nM
[2]
  apparent Kd: 23.6 nM

## UAUUAUCACGAAGGAUAUGCUGACAUGAGGAUCACCCAUGUAUGUAUAUUGAUCCAGCGUAUUUAGCAGAAGGUCGUGAGUAAA
[1]
  apparent Kd: 45.9 nM
[2]
  apparent Kd: 43 nM

## AAAAAGCGAGGAUAUACAUAGCUAAGACAAAUAAGCAAAAAACAUGAGGAUCACCCAUGUAGAAGGCGCAAAAA
[1]
  apparent Kd: 19.2 nM
[2]
  apparent Kd: 15.4 nM

## GUUAUGCAGCAGGAUAUCCAUCCGCGGUAUGGUGGAGAAGGGCUGACAUGAGGAUCACCCAUGUGCGUCCUAGG
[1]
  apparent Kd: 39.9 nM
[2]
  apparent Kd: 104 nM

## CAGCGCUGUCGAGAGGAUAUGCGGUGAUGGACAUGAGGAUCACCCAUGUUAGCGACAGCAUCACGGCAGAAGGCUCUACCGCUGC
[3]
  apparent Kd: 31.5 nM
[4]
  apparent Kd: 21.7 nM

## UUGUUACGAUUAGGAUAUUAUUGAUUGGACAGUAUGAUUUACAUGAGGAUCACCCAUGUUACUUUUAAGAAGGAAUCGUAUUAU
[1]
  apparent Kd: 20.9 nM
[2]
  apparent Kd: 17.2 nM

## GGCUCCGCUCGAGGAUAUAGCUGCAUGUAGUGUCCUGAGGCACAUGAGGAUCACCCAUGUGUAGGCUAGAAGGCGACGGACGUU
[1]
  apparent Kd: 121 nM
[2]
  apparent Kd: 249 nM

## UGGCCGAAGUUAGGAUAUUGGUUAGGGACGGACUAAGAAGGAGCACAUACAUGAGGAUCACCCAUGUUAGAAGAAGAUCCUCCA
[1]
  apparent Kd: 29.3 nM
[2]
  apparent Kd: 26.7 nM

## AUUAUACAUGAGGAUCACCCAUGUUUUGGUGGGUCAGGAUAUAAAUUGAAUGAGUUUUAGUUAGAAGGGACAUUUA
[3]
  apparent Kd: 56.5 nM
[4]
  apparent Kd: 42.9 nM

## UUAAUAAAGUAAGGAUAUACAUGAGGAUCACUCGUAGAAGGUACUAUACAUGAGGAUCACCCAUGUUCCGGUCAGAAGACUGGA
[3]
  apparent Kd: 1100 nM
[4]
  apparent Kd: 778 nM

## UUUUUUGUUGUGAGGAUAUCGUAGUUAUUUUGUUACGAGAAGGCACAUGAGGAUCACCCAUGUUUUUUGAUGUU
[1]
  apparent Kd: 23.8 nM
[2]
  apparent Kd: 82.6 nM

## GAUGUAUUCGUAGGAUAUCCGUCGCCACCGUGUGGAGAAGGACGAACAUGAGGAUCACCCAUGUAUCAUGGUGUAGACACUUUC
[1]
  apparent Kd: 142 nM
[2]
  apparent Kd: 190 nM

From the EternaBench riboswitch data
